For series [1], the system named is Mus musculus. Briefly: In vivo inhibition of JAK2 homodimer in Balb/c mouse assessed as inhibition of GM-CSF induced STAT5 phosphorylation in blood at 10 ug, it for 12 consecutive days. The class given is functional, organism-based. In a few lines: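 After i.t. dosing in mouse, GM-CSF-induced phosphorylated STAT5 measured in blood; percent inhibition ± 95% CI from geometric means versus vehicle groups; N = 3.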

The target of series [2] is Non-receptor tyrosine-protein kinase TYK2 (Homo sapiens, UniProt P29597). In words: Inhibition of Tyk2 (unknown origin) using peptide substrate preincubated for 60 mins followed by substrate addition and measured after 60 mins by microfluidic assay. In short, it runs like this: (§1)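 Caliper microfluidic assay of peptide-substrate phosphorylation by the relevant JAK enzyme, run at 1 mM ATP; IC50 values are geometric means of at least three determinations.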

Series [3] has as its system Canis familiaris. In words: Unbound clearance in dog at 0.1 mg/kg, iv administered as 30 mins infusion. The class given is ADME, organism-based, Canis lupus familiaris. Conditions: in vivo, 0.5 h.
For series [4], the system named is Canis familiaris. In words: Intrinsic clearance in dog at 0.1 mg/kg, iv administered as 30 mins infusion. The class given is ADME, organism-based, Canis lupus familiaris. Conditions: in vivo, 0.5 h.
A short description of series [5]: Volume of distribution at steady state in dog at 0.1 mg/kg, iv administered as 30 mins infusion. It counts as ADME, organism-based, Canis lupus familiaris. To be noted: in vivo, read-out: Vdss.
For series [6], the target named is 5-hydroxytryptamine receptor 7 (Homo sapiens) (UniProt P34969). Briefly: Antagonist activity at recombinant human 5-HT7 receptor expressed in CHO cells assessed as inhibition of serotonin-induced cAMP accumulation at 10 uM after 30 mins by HTRF method relative to control. The class given is functional, cell-based. For orientation: cAMP levels reflect the balance of adenylyl cyclase and phosphodiesterase activity.

Series [7] in a line: Volume of distribution at steady state in rat at 0.5 mg/kg, iv. To be noted: in vivo, read-out: Vdss. The class given is ADME, organism-based.
A further series has as its system Liver. Briefly: Metabolic stability in human liver microsomes assessed per mg protein. The class given is ADME, microsome. In a few lines:
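Metabolic stability measured as turnover in human liver microsomes.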
On the technique in general: Microsomes from liver hold many membrane-bound enzymes, among them those of drug oxidation.

The subject of series [8] is Mus musculus. In words: In vivo receptor occupancy at JAK1 in Balb/c mouse lungs at 10 to 100 ug, it measured after 4 hrs. The class given is functional, organism-based. In short, it runs like this:
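JAK1 target occupancy in mouse lung measured over time after i.t. administration of 10 μg or 100 μg.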

Series [9] in a line: Thermodynamic solubility of the compound in pH 7.4 water buffer using crystalline solid sample. It counts as physicochemical. To be noted: read-out: Therm_solubility. In short, it runs like this: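 Thermodynamic solubility measured from crystalline solid in water buffered at pH 7.4.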
Series [10] can be described thus: Chemical stability at room temperature up to 6 weeks. The class given is physicochemical. Conditions: 1008 h. In a few lines: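 Crystalline solid stored at room temperature and at 40 °C/75% relative humidity for up to 6 weeks; chemical stability assessed.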
A further series has as its system Rattus norvegicus. In words: Unbound clearance in rat at 0.5 mg/kg, iv. Conditions: in vivo. The class given is ADME, organism-based.
Series [11] can be described thus: Oral bioavailability in rat at 1 mg/kg. It counts as ADME, organism-based. To be noted: in vivo.
The nature of series [12]: Lipophilicity, logD of the compound by shake flask method. It counts as physicochemical. Conditions: octanol/water. In a few lines:
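log D measured by the shake flask method.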

Series [13] deals with Tyrosine-protein kinase JAK2 (Homo sapiens, UniProt O60674). In words: Inhibition of GST tagged human recombinant JAK2 catalytic domain expressed in baculovirus using peptide substrate preincubated for 60 mins followed by substrate addition and measured after 60 mins by microfluidic assay. In short, it runs like this: as §1
Another series addresses hERG (KCNH2) (Homo sapiens, UniProt Q12809). In words: Inhibition of human ERG at 1 uM. In short, it runs like this:
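hERG potassium current measured with compound at 1 μM.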

The target of a further series is JAK1/TYK2 (Homo sapiens) (UniProt P23458+P29597).
In series [14] the test system is Mus musculus. Briefly: In vivo inhibition of JAK2/TYK2 in Balb/c mouse model of IL-23 induced inflammation assessed as reduction of ear swelling pretreated topically as 4 % solution bid on ear for 12 consecutive days followed by IL-23 stimulation at 2 hrs post compound treatment on day 2, 4, 7, 9 and 11. The class given is functional. In a few lines:
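Mouse ear dermal model: compound applied topically as a 4% solution in propylene glycol 30, PEG400 30, dimethyl isosorbide 10, glycerin 25.9, BHA 0.1 (% wt/wt); repeated IL-23 ear injections, with ear swelling followed over 11 days.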

A further series addresses Janus Kinase (JAK) (Homo sapiens, UniProt P52333+P23458+O60674+P29597).
The target of series [15] is Aurora kinase A (Homo sapiens) (UniProt O14965). Briefly: Inhibition of recombinant human AurA/Aur 2 kinase expressed in insect Sf21 cells at 10 uM using Ulight-RRRSLLE substrate after 15 mins by LANCE assay. In a few lines:
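Single-point screen at 10 μM within a broad panel of radioligand binding and enzyme inhibition assays covering receptors, transporters, enzymes and ion channels.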

Series [16] concerns the target T1, Tyrosine-protein kinase JAK3 (Homo sapiens, UniProt P52333).
T1 sequence (P52333 whole entry): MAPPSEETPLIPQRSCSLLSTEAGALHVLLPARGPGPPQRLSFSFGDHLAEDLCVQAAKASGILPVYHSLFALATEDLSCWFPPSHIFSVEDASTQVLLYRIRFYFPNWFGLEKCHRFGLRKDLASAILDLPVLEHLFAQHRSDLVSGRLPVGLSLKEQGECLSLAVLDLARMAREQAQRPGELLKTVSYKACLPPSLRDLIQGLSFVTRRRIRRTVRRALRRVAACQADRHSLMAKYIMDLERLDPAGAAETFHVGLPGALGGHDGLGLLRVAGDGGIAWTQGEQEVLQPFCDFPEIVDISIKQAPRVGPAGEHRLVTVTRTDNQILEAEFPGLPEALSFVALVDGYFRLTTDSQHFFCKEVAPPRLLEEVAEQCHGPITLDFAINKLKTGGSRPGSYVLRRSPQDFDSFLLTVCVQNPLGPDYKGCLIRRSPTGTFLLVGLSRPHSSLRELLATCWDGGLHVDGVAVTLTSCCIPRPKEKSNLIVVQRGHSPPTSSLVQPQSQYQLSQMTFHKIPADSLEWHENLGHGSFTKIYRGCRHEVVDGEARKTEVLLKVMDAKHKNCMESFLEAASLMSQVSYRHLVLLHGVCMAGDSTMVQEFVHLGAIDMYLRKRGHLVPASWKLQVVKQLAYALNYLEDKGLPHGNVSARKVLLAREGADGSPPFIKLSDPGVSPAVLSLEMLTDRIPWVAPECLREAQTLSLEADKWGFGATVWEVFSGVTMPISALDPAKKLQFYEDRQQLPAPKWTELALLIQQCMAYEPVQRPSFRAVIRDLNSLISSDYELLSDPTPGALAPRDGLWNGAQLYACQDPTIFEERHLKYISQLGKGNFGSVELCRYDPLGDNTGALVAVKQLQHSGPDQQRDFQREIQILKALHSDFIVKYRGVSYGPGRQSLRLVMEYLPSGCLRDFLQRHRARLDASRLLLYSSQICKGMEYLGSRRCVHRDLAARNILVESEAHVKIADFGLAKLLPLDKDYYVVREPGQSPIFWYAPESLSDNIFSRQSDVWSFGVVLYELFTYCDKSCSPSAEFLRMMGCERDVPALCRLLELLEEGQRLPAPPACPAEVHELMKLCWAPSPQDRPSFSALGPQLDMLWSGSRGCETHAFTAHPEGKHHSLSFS
In words: Inhibition of GST tagged human recombinant JAK3 catalytic domain expressed in baculovirus using peptide substrate preincubated for 60 mins followed by substrate addition and measured after 60 mins by microfluidic assay. In a few lines: as §1

≈ marks a conversion by molar mass, not a printed value. Calls of active or inactive are those of the source. The rule behind the calls is not given here. Some results are limits rather than exact numbers.

Aurora kinase A (Homo sapiens), sequence (O14965 whole entry): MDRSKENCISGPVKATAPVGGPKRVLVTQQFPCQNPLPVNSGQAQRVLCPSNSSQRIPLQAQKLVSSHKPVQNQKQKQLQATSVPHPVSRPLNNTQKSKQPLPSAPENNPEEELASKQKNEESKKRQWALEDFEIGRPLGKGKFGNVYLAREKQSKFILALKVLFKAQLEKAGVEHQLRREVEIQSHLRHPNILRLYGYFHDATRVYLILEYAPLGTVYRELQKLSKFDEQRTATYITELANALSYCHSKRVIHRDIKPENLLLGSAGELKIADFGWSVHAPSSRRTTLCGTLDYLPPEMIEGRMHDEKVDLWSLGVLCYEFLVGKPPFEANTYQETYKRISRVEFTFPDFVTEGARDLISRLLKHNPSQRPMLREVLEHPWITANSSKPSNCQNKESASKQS
5-hydroxytryptamine receptor 7 (Homo sapiens), sequence (P34969 whole entry): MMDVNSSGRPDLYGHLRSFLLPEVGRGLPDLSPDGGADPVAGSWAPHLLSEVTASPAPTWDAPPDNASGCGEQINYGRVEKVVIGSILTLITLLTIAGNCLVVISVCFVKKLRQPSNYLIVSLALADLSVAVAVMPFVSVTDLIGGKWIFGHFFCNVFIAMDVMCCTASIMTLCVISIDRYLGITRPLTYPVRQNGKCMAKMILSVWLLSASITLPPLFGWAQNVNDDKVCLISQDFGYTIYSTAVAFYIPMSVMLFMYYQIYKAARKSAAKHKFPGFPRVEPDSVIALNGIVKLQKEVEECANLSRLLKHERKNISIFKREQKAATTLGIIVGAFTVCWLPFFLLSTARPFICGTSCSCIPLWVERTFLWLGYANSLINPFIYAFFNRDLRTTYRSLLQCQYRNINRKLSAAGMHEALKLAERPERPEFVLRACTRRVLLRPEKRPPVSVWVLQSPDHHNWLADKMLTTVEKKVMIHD
Non-receptor tyrosine-protein kinase TYK2, sequence (P29597 whole entry): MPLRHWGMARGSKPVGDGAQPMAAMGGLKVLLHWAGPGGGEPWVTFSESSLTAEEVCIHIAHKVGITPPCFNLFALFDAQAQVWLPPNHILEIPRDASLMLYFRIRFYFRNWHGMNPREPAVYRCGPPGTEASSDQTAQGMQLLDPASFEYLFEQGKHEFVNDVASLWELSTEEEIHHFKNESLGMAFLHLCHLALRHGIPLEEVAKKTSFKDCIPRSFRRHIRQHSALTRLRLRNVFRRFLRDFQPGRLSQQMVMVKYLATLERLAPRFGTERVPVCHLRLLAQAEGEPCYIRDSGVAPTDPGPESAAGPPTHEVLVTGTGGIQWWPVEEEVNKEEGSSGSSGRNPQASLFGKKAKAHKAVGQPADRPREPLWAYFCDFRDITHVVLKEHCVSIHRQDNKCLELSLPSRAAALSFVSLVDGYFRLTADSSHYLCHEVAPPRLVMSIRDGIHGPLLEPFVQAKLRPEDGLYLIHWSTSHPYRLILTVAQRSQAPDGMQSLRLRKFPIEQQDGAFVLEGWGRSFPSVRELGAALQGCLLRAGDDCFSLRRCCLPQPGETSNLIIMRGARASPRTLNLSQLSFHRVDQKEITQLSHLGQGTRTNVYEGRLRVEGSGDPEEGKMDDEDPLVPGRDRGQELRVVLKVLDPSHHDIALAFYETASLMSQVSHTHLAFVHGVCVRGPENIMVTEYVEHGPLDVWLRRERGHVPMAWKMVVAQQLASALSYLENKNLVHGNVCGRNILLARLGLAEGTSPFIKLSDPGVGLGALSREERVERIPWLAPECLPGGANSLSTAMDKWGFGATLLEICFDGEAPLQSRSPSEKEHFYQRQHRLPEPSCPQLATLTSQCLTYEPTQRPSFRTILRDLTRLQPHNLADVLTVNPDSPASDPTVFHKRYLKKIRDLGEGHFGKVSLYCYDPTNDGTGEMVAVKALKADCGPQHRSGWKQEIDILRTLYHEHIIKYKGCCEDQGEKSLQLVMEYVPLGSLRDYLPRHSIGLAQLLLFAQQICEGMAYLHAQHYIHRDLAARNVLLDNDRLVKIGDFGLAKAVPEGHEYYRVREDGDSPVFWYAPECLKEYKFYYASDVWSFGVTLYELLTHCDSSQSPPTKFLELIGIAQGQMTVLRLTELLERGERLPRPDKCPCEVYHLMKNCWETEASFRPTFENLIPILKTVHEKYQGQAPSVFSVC
Tyrosine-protein kinase JAK2, sequence (O60674 whole entry, the tested form may be a part): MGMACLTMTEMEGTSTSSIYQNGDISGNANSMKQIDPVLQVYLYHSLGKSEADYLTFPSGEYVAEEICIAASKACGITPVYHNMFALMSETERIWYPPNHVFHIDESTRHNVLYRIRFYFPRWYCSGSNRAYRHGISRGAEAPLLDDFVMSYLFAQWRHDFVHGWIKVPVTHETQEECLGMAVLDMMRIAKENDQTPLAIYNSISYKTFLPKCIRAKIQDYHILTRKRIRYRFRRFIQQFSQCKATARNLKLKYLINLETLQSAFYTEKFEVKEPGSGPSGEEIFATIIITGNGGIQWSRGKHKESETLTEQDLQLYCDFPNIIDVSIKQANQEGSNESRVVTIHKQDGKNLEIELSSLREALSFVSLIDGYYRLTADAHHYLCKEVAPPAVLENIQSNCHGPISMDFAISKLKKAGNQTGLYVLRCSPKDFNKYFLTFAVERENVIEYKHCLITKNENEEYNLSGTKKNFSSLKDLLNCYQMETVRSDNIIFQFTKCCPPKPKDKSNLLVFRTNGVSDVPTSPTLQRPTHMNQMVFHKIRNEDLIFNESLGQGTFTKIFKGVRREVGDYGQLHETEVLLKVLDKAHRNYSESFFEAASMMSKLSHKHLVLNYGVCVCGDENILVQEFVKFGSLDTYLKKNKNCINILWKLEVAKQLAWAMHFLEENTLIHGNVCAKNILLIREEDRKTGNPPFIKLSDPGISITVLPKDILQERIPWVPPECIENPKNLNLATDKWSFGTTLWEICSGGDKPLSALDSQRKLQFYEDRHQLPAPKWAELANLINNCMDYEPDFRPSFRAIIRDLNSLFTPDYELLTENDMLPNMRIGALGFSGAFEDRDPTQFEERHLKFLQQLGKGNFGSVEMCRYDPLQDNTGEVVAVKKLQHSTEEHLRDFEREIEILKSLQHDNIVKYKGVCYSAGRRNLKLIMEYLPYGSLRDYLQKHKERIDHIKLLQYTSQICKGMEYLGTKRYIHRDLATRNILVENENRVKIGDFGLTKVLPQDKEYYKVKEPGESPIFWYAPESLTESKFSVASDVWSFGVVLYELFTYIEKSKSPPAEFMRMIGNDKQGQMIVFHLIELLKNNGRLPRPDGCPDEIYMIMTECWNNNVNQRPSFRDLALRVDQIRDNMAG
hERG (KCNH2), sequence (Q12809 whole entry): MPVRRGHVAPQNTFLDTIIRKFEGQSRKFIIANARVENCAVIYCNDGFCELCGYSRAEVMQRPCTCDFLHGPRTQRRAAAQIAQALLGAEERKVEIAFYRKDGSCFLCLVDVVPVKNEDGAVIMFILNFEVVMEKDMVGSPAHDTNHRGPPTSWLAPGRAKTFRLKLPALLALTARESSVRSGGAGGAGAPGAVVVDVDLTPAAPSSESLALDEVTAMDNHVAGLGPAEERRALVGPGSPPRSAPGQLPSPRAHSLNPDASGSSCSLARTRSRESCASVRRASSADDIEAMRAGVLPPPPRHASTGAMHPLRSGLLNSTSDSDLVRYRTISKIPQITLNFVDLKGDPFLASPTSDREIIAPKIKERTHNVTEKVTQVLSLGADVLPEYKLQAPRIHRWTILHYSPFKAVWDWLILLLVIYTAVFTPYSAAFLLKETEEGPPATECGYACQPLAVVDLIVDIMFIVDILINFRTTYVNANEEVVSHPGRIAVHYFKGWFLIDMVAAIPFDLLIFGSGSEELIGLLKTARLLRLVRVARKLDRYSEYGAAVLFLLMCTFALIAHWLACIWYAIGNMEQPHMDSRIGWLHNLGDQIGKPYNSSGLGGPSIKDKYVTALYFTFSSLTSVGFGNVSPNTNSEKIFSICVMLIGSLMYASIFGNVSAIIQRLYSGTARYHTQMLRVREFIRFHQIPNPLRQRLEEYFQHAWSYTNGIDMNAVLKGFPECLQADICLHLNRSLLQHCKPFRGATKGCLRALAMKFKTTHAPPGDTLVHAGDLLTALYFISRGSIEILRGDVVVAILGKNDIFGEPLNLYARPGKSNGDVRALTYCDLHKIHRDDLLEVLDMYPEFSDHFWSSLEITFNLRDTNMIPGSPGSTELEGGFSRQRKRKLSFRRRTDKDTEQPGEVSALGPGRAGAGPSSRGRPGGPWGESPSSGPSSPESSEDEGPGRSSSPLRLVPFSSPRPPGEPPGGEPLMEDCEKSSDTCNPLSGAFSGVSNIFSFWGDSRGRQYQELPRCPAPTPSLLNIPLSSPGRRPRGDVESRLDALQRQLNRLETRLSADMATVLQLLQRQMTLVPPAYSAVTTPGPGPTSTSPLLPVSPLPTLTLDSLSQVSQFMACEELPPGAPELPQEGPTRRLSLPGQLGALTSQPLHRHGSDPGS

In the case of `CCc1cc(O)c(F)cc1-c1ccc2c(-c3nc4c([nH]3)CCN(C(=O)c3cnc(N5CCCCC5)cn3)C4)n[nH]c2c1`, in the series with Mus musculus [1], the inhibition (as a rule, the relative decrease from the control value, in per cent) is “inactive”. Besides, the IC50 – broadly, the midpoint of a concentration-inhibition curve – turned out to be 0.0297 µM in series [2], 0.0231 µM in series [13] and 0.0599 µM in series [16]. The CL free in the series on Canis familiaris [3] is greater than 1080 L/h/kg; in the series on Rattus norvegicus it was greater than 2880 L/h/kg. In the series on Canis familiaris [4], this molecule displayed a CL of 1.08 L/h/kg. Moreover, the Vd in [5] came to 1 L/kg; in [7] it was 0.8 L/kg. Besides, the inhibition in [6] and in [15] was greater than 50% throughout. In addition, the Stability in the series on Liver is 101 µL/min; in series [10] it was “Stable”. In the series on Mus musculus [8], the result was Active. In addition, the solubility thermodynamic in [9] turned out to be 0.5 µM (≈ 0.283 µg/mL). For the same molecule, the bioavailability (in general, the share of a dose that reaches the circulation, judged against a reference dose that is usually intravenous) in series [11] is less than 5%. The logD (as a rule, lipophilicity at a set pH, counting ionised and neutral species) in [12] is 3.9. The molecule also registered an inhibition at 1 µM against hERG (KCNH2) of less than 1%. Moreover, the fIC50 at JAK1/TYK2 (Homo sapiens) turned out to be 4.2 nM. Also, the “inhibition (INH)” value in the series with Mus musculus [14] came to 48%. Also, the T1/2 at Janus Kinase (JAK) was greater than 6 h.
